# Test results published in ChEMBL document CHEMBL1134554, “Design, synthesis, and structure-activity relationships of macrocyclic hydroxamic acids that inhibit tumor necrosis factor alpha release in vitro and in vivo” (J Med Chem, 2001).
# What was measured:
# Mus musculus [1] = assay: Compound at an oral dose of 30 mg/Kg was tested for the inhibition of LPS-stimulated TNF-alpha release in mouse; type: functional
# Procedure, shortened: (§1)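 Mice dosed orally at time zero, then immediately given ip D-galactosamine 20 mg plus LPS 10 μg. One hour later, animals anesthetized and bled by cardiac puncture. Plasma TNF-α quantified by mouse-specific ELISA.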
# [2] = molecular target: Disintegrin and metalloproteinase domain-containing protein 17 (Homo sapiens, UniProt P78536)
# Stromelysin-1 = Stromelysin-1 (Homo sapiens, UniProt P08254); assay: Inhibition of human MMP-3.
# Interstitial collagenase = molecular target: T1, Interstitial collagenase (Homo sapiens, UniProt P03956); assay: In vitro inhibition of human MMP-1.
# T1 sequence (P03956 whole entry): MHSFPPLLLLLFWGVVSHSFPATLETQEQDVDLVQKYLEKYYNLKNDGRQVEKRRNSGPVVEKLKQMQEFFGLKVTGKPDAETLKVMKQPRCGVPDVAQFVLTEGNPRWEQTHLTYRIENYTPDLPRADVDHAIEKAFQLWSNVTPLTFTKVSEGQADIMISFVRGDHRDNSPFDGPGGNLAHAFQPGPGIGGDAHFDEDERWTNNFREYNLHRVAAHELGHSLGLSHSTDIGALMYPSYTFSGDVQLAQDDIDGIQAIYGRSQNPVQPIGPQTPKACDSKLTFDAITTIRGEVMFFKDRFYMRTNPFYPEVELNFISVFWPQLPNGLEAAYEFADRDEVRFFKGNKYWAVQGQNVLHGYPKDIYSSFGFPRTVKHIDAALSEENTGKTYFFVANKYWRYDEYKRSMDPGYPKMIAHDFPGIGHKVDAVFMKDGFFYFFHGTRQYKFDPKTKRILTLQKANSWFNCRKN
# [3] = molecular target: Matrix metalloproteinase-9 (Homo sapiens, UniProt P14780); assay: In vitro inhibition of human MMP-9.
# [4] = Pharmacokinetic data in Beagle dogs at 0.5 mg/kg i.v. dose and 2.0 mg/kg p.o. dose; type: ADME, organism-based, Canis lupus familiaris; conditions: dog, in vivo, po
# [5] = Pharmacokinetic data in Beagle dogs at 2.0 mg/kg oral dose; type: ADME, organism-based, Canis lupus familiaris; parameters: dose 2 mg/kg, route oral; conditions: dog, in vivo
# [6] = molecular target: Matrix metalloproteinase-15 (Homo sapiens, UniProt P51511); assay: Inhibition of matrix metalloprotease-15
# [7] = Pharmacokinetic data in Beagle dogs at 0.5 mg/kg intravenous dose.; type: ADME, organism-based, Canis lupus familiaris; parameters: dose 0.5 mg/kg, route intravenous; conditions: dog, in vivo
# Procedure, shortened: (§2)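 Male beagle dogs (~10 kg), two per compound, dosed iv in 10% ethanol solution. Blood sampled before dosing and at 1, 2, 4, 6, 8, 12 and 24 h after. Plasma levels measured by LC/MS/MS after solid-phase extraction (detection limit 10 nM). Parameters reported as mean.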
# [8] = molecular target: Matrix metalloproteinase-14 (Homo sapiens, UniProt P50281); assay: Inhibition of matrix metalloprotease-14
# [9] = Maximal plasma concentration in Beagle dogs after 0.5 mg/kg intravenous dose.; type: ADME, organism-based, Canis lupus familiaris; parameters: dose 0.5 mg/kg, route intravenous; conditions: dog; procedure, shortened: as §2
# [10] = Pharmacokinetic data in Beagle dogs at 2.0 mg/kg oral dose.; type: ADME, organism-based, Canis lupus familiaris; parameters: dose 2 mg/kg, route oral; conditions: dog, in vivo
# Matrilysin = molecular target: T2, Matrilysin (Homo sapiens, UniProt P09237); assay: Inhibition of matrix metalloprotease-7
# T2 sequence (P09237 whole entry): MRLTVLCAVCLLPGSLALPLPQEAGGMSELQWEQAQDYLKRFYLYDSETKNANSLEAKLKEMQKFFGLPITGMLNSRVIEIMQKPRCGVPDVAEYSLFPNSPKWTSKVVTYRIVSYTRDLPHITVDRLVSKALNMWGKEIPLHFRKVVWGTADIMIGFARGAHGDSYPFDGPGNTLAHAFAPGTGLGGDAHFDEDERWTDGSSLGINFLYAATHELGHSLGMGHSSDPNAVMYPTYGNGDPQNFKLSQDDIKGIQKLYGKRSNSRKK
# [11] = molecular target: Matrix metalloproteinase-16 (Homo sapiens, UniProt P51512); assay: Inhibition of matrix metalloprotease-16
# Mus musculus [12] = assay: Compound at an oral dose of 100 mg/Kg was tested for the inhibition of LPS-stimulated TNF-alpha release in mouse; type: functional; procedure, shortened: as §1
# Stromelysin-1, sequence (P08254 whole entry): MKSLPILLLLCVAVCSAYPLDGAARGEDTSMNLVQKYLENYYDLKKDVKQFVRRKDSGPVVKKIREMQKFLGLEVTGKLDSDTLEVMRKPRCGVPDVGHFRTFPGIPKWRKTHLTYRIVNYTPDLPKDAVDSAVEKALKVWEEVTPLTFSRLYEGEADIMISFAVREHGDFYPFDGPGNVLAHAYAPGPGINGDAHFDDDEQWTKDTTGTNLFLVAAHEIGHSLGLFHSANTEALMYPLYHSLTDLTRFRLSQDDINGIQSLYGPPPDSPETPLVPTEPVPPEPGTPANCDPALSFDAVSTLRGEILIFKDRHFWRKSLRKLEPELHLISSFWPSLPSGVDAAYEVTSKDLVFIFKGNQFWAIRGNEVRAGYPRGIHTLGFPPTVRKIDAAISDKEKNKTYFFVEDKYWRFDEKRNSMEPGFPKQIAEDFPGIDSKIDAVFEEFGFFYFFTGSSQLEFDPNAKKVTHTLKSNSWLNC
# Disintegrin and metalloproteinase domain-containing protein 17, sequence (P78536 whole entry, the tested form may be a part): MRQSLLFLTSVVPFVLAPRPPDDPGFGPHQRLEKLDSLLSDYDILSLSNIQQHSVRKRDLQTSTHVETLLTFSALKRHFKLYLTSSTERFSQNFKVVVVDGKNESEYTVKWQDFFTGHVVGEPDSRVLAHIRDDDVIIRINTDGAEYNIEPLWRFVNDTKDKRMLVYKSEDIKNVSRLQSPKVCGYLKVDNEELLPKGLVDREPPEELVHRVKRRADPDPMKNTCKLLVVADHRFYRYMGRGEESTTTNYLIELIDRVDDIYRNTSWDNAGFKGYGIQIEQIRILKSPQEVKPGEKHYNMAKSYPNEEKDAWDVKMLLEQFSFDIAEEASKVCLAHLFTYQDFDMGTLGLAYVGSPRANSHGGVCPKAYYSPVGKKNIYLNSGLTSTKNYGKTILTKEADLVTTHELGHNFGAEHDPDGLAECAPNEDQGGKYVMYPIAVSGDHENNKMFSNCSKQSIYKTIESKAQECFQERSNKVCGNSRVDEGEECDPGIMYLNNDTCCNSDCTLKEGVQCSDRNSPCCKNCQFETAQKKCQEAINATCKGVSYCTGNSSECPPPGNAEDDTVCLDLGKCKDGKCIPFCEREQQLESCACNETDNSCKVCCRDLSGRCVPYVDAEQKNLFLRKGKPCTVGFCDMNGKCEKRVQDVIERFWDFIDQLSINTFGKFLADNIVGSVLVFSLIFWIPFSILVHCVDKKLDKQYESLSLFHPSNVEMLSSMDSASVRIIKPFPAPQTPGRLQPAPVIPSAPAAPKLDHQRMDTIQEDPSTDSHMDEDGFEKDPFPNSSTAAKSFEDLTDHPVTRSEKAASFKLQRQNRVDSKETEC
# Matrix metalloproteinase-9, sequence (P14780 whole entry): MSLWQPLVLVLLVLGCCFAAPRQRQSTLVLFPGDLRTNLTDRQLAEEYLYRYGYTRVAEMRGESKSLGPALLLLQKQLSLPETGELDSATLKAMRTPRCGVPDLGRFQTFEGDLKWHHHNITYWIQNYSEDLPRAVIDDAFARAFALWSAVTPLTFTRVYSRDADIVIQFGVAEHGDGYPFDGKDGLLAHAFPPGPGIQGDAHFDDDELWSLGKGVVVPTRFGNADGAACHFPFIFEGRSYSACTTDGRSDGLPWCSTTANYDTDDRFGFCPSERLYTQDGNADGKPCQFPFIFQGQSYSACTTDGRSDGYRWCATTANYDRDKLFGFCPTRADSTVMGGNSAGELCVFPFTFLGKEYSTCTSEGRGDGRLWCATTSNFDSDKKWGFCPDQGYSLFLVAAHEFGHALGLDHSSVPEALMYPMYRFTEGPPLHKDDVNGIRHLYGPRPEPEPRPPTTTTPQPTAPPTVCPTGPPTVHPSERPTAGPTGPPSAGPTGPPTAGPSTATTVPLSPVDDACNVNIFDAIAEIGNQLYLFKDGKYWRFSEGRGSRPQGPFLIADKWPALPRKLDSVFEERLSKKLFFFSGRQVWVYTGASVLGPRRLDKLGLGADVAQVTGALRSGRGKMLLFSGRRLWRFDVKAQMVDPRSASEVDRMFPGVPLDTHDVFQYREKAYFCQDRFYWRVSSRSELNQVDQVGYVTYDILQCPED
# Matrix metalloproteinase-15, sequence (P51511 whole entry): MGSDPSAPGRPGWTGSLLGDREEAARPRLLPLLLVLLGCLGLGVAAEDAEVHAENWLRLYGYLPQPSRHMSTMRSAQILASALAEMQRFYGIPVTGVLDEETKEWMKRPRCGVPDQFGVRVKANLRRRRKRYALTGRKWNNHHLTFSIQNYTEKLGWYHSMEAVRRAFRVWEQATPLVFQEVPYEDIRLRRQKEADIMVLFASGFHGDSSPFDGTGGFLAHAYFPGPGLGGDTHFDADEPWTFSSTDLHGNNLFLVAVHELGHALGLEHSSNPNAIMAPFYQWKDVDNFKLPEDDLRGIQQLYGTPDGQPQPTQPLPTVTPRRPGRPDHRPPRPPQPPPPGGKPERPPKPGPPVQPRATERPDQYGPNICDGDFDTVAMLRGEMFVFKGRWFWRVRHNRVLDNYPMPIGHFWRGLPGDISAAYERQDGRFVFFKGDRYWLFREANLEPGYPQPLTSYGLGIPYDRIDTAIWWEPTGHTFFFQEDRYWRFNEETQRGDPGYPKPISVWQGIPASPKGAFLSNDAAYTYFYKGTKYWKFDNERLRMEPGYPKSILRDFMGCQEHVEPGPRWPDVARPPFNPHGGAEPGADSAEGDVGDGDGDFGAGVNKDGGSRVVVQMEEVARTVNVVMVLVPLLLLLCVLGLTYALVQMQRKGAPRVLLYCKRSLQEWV
# Matrix metalloproteinase-16, sequence (P51512 whole entry): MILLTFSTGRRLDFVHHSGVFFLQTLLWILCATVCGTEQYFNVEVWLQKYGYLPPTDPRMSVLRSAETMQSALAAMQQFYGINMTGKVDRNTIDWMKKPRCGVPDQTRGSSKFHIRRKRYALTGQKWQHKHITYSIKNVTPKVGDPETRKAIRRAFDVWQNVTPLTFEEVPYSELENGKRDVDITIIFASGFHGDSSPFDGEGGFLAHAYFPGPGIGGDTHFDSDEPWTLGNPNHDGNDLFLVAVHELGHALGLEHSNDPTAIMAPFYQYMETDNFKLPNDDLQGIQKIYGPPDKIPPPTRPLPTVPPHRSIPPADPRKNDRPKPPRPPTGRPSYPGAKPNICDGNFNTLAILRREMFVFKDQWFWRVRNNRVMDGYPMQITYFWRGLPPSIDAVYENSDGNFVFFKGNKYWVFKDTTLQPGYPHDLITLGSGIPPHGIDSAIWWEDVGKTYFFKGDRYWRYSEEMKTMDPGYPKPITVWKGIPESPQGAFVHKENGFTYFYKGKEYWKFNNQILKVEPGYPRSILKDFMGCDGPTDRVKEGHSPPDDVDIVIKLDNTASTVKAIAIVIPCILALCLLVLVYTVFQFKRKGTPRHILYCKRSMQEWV
smiles,measurement,setting,value
CC(C)C[C@H]1C(=O)N[C@H](C(=O)NCC(=O)NC(C)(C)C)Cc2ccc(cc2)OCCC[C@@H]1C(=O)NO,inhibition in vivo at 30 mg/kg,Mus musculus [1],21%
same,IC50,[2],200 nM
CC(C)C[C@H]1C(=O)N[C@H](C(=O)NCC(=O)N(C)C)Cc2ccc(cc2)OCCC[C@@H]1C(=O)NO,inhibition in vivo at 30 mg/kg,Mus musculus [1],45%
same,IC50,[2],400 nM
CNC(=O)[C@@H]1CCc2ccc(cc2)OCCC[C@H](C(=O)NO)[C@@H](CC(C)C)C(=O)N1,IC50,[2],1000 nM
same,Ki,Stromelysin-1,48 nM
same,Ki,Interstitial collagenase,5.3 nM
same,Ki,[3],2.1 nM
CNC(=O)[C@@H]1CCCCNC(=O)CC[C@H](C(=O)NO)[C@@H](CC(C)C)C(=O)N1,IC50,[2],1600 nM
same,Ki,Interstitial collagenase,1.4 nM
same,Ki,[3],3.6 nM
CC(C)C[C@H]1C(=O)N[C@H](C(=O)NCC(=O)NC2CCC2)Cc2ccc(cc2)OCCC[C@@H]1C(=O)NO,inhibition in vivo at 30 mg/kg,Mus musculus [1],31%
same,IC50,[2],200 nM
CCCCCC[C@H]1C(=O)N[C@H](C(=O)N[C@H](COC(C)(C)C)C(=O)NC)Cc2ccc(cc2)OCCC[C@@H]1C(=O)NO,inhibition in vivo at 30 mg/kg,Mus musculus [1],18%
same,IC50,[2],300 nM
CNC(=O)[C@@H]1CCCCN(C)C(=O)OCCC[C@H](C(=O)NO)[C@@H](CC(C)C)C(=O)N1,IC50,[2],2300 nM
same,Ki,Interstitial collagenase,< 1 nM
same,Ki,[3],< 1 nM
CNC(=O)[C@@H]1CCCCNC(=O)OCCC[C@H](C(=O)NO)[C@@H](CC(C)C)C(=O)N1,IC50,[2],1000 nM
same,Ki,Interstitial collagenase,< 1 nM
same,Ki,[3],1.1 nM
CCCCCC[C@H]1C(=O)N[C@H](C(=O)NCCCn2ccnc2)Cc2ccc(cc2)OCCC[C@@H]1C(=O)NO,inhibition in vivo at 30 mg/kg,Mus musculus [1],30%
same,IC50,[2],820 nM
CNC(=O)[C@@H]1CCCCN(C)C(=O)CO[C@H](C(=O)NO)[C@@H](CC(C)C)C(=O)N1,IC50,[2],3800 nM
same,Ki,Stromelysin-1,3 nM
same,Ki,Interstitial collagenase,< 1 nM
same,Ki,[3],3.9 nM
CNC(=O)[C@@H](Cc1ccc(OC)cc1)NC(=O)[C@H](CC(C)C)[C@H](C)C(=O)NO,IC50,[2],1800 nM
same,Ki,Interstitial collagenase,< 1 nM
same,Ki,[3],< 1 nM
CNC(=O)[C@@H]1CSc2ccccc2NC(=O)CO[C@H](C(=O)NO)[C@@H](CC(C)C)C(=O)N1,IC50,[2],8000 nM
same,Ki,Stromelysin-1,22.3 nM
same,Ki,Interstitial collagenase,< 1 nM
CNC(=O)[C@@H]1Cc2cn(c3ccccc23)CCCCO[C@H](C(=O)NO)[C@@H](CC(C)C)C(=O)N1,IC50,[2],3700 nM
same,Ki,Stromelysin-1,2.88 nM
same,Ki,Interstitial collagenase,< 1 nM
CC(C)C[C@H]1C(=O)N[C@H](C(=O)NCC(=O)N2CCOCC2)CCCCNC(=O)OCCC[C@@H]1C(=O)NO,Ki,Stromelysin-1,7.8 nM
same,bioavailability,[4],23%
same,half-life,[5],2.2 h
same,Ki,[6],71 nM
same,AUC,[7],2080 ng·h/mL
same,Tmax,[7],1.25 h
same,clearance,[7],4.83 mL/min/kg
same,half-life,[7],1 h
same,Vd,[7]; read-out: Vss,0.33 L/kg
same,Ki,[8],140 nM
same,Cmax,[9],667 ng/mL
same,Ki,Interstitial collagenase,13 nM
same,AUC,[10],1910 ng·h/mL
same,Ki,Matrilysin,1.5 nM
same,Ki,[11],107 nM
same,Ki,[3],1.2 nM
CC(C)C[C@H]1C(=O)N[C@H](C(=O)NCC(=O)N2CCOCC2)CCCCN(C)C(=O)OCCC[C@@H]1C(=O)NO,IC50,[2],200 nM
CC(C)C[C@H]1C(=O)N[C@H](C(=O)NCC(=O)N2CCN(c3ccccn3)CC2)CCCCNC(=O)OCCC[C@@H]1C(=O)NO,IC50,[2],70 nM
CNC(=O)[C@@H](C)NC(=O)[C@@H]1CCCCNC(=O)OCCC[C@H](C(=O)NO)[C@@H](CC(C)C)C(=O)N1,IC50,[2],270 nM
CC(C)C[C@H]1C(=O)N[C@H](C(=O)NCC(=O)N2CCN(C)CC2)CCCCNC(=O)OCCC[C@@H]1C(=O)NO,IC50,[2],160 nM
CNC(=O)[C@@H](C)NC(=O)[C@@H]1Cc2ccc(cc2)OCCC[C@H](C(=O)NO)[C@@H](CC(C)C)C(=O)N1,IC50,[2],700 nM
CC(C)C[C@H]1C(=O)N[C@H](C(=O)Nc2cccnc2)CCCCN(C)C(=O)OCCC[C@@H]1C(=O)NO,IC50,[2],500 nM
Cc1csc(NC(=O)CNC(=O)[C@@H]2CCCCN(C)C(=O)OCCC[C@H](C(=O)NO)[C@@H](CC(C)C)C(=O)N2)n1,IC50,[2],300 nM
CCCCCC[C@H]1C(=O)N[C@H](C(=O)NCCc2ccc(S(N)(=O)=O)cc2)Cc2ccc(cc2)OCCC[C@@H]1C(=O)NO,inhibition in vivo at 30 mg/kg,Mus musculus [1],26%
same,IC50,[2],480 nM
CC(C)C[C@H]1C(=O)N[C@H](C(=O)NCC(=O)N2CCC(O)CC2)Cc2ccc(cc2)OCCC[C@@H]1C(=O)NO,IC50,[2],200 nM
CCCCCC[C@H]1C(=O)N[C@H](C(=O)N[C@H](CCCCN)C(N)=O)Cc2ccc(cc2)OCCC[C@@H]1C(=O)NO,inhibition in vivo at 30 mg/kg,Mus musculus [1],36%
same,IC50,[2],760 nM
CCCCCC[C@H]1C(=O)N[C@H](C(=O)OC)Cc2ccc(cc2)OCCC[C@@H]1C(=O)NO,IC50,[2],> 50000 nM
CNC(=O)[C@@H]1CCCc2ccc(cc2)OCCC[C@H](C(=O)NO)[C@@H](CC(C)C)C(=O)N1,IC50,[2],2400 nM
same,Ki,Stromelysin-1,16.2 nM
same,Ki,Interstitial collagenase,1.8 nM
same,Ki,[3],3.3 nM
CC(C)C[C@H]1C(=O)N[C@H](C(=O)N[C@H](C)C(=O)N2CCOCC2)CCCCNC(=O)OCCC[C@@H]1C(=O)NO,IC50,[2],150 nM
CC(C)C[C@H]1C(=O)N[C@H](C(=O)NCC(=O)N2CCCC2)CCCCN(C)C(=O)OCCC[C@@H]1C(=O)NO,IC50,[2],400 nM
CC(C)C[C@H]1C(=O)N[C@H](C(=O)NCC(=O)N2CCC(O)CC2)CCCCN(C)C(=O)OCCC[C@@H]1C(=O)NO,IC50,[2],300 nM
CC(C)C[C@H]1C(=O)N[C@H](C(=O)NCC(F)(F)F)CCCCNC(=O)OCCC[C@@H]1C(=O)NO,IC50,[2],2000 nM
CCCCCC[C@H]1C(=O)N[C@H](C(=O)NC)Cc2ccc(cc2)OCCC[C@@H]1C(=O)NO,IC50,[2],2500 nM
same,inhibition in vivo at 100 mg/kg,Mus musculus [12],26%
CC(C)C[C@H]1C(=O)N[C@H](C(=O)NCC(=O)N2CCC(N3CCCCC3)CC2)CCCCNC(=O)OCCC[C@@H]1C(=O)NO,IC50,[2],180 nM
CC(C)C[C@H]1C(=O)N[C@H](C(=O)NCC(=O)N(C)C)CCCCN(C)C(=O)OCCC[C@@H]1C(=O)NO,IC50,[2],300 nM
CC(C)C[C@H]1C(=O)N[C@H](C(=O)NCC(F)(F)F)Cc2ccc(cc2)OCCC[C@@H]1C(=O)NO,IC50,[2],680 nM
CC(C)C[C@H]1C(=O)N[C@H](C(=O)NCC(=O)Nc2ccccc2)Cc2ccc(cc2)OCCC[C@@H]1C(=O)NO,IC50,[2],200 nM
CC(C)C[C@H]1C(=O)N[C@H](C(=O)NCC(=O)N2CC(C)CC(C)C2)Cc2ccc(cc2)OCCC[C@@H]1C(=O)NO (stereo not given in full),IC50,[2],270 nM
CC(C)C[C@H]1C(=O)N[C@H](C(=O)NCC(=O)N2CC(C)OC(C)C2)CCCCNC(=O)OCCC[C@@H]1C(=O)NO (stereo not given in full),IC50,[2],150 nM
CC(C)C[C@H]1C(=O)N[C@H](C(=O)NCC(=O)N2CCCC(C(=O)O)C2)CCCCNC(=O)OCCC[C@@H]1C(=O)NO (stereo not given in full),IC50,[2],580 nM
CC(C)C[C@H]1C(=O)N[C@H](C(=O)Nc2nc(CC(=O)N3CCOCC3)cs2)CCCCNC(=O)OCCC[C@@H]1C(=O)NO,IC50,[2],120 nM
CCOC(=O)N1CCN(C(=O)CNC(=O)[C@@H]2CCCCNC(=O)OCCC[C@H](C(=O)NO)[C@@H](CC(C)C)C(=O)N2)CC1,IC50,[2],130 nM
CC(C)C[C@H]1C(=O)N[C@H](C(=O)NCC(=O)N2CCN(C)CC2)CCCCN(C)C(=O)OCCC[C@@H]1C(=O)NO,IC50,[2],120 nM
